From ChEMBL document CHEMBL2069227, “Cycloartane-type triterpenes from the leaves of Homonoia riparia with VEGF-induced angiogenesis inhibitory activity” (J Nat Prod, 2012) come the findings set out here.

The source made the active and inactive calls. The rule behind the calls is not given here.

For data set [1], the system named is Rattus norvegicus. As to the kind of experiment: Inhibition of VEGF-induced vascular permeability in intradermally dosed Sprague-Dawley rat assessed as reduction in extravasation of Evans blue dye by Miles assay. Type of data set: functional, organism-based. In short, it runs like this:
(§1)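 Male Sprague–Dawley rats (250–300 g) were anesthetized and shaved, then re-anesthetized 2–3 days later and given 150 μL 1% Evans blue i.v. After 15 min, 15 μL was injected intradermally: VEGF (100 ng/mL), compound (1, 5 or 10 μg/mL) in PBS, or PBS alone. Skin was dissected after 1 h, dye eluted with formamide at 56 °C, and OD read at 620 nm. n = 3 at 10 μg/mL.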

The test system of data set [2] is Rattus norvegicus. As to the kind of experiment: Inhibition of VEGF-induced vascular permeability in intradermally dosed Sprague-Dawley rat assessed as reduction in extravasation of Evans blue dye at 10 ug/ml by Miles assay. The class given is functional. Put shortly: as §1
Data set [3] deals with HUVEC. As to the kind of experiment: Inhibition of VEGF-induced angiogenesis in HUVECs assessed as reduction in capillary-like tube formation on matrigel at 12.5 uM incubated for 6 hrs by fluorescence microscopy. Conditions: Homo sapiens. The class given is functional. Put shortly: (§2)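 HUVECs were cultured to the supplier's standard protocol. 5 × 10^4 cells were plated on basement membrane extract in medium with VEGF (10 ng/mL), with or without compound, and incubated 6 h. Cells were stained with 2 μM Calcein AM in PBS for 30 min. Tubes were imaged by fluorescence microscopy and quantified by image analysis against untreated cultures. Means ± SD, n = 3.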

Data set [4] concerns HUVEC. As to the kind of experiment: Inhibition of VEGF-induced angiogenesis in HUVECs assessed as reduction in capillary-like tube formation on matrigel at 25 uM incubated for 6 hrs by fluorescence microscopy. Type of data set: functional. Conditions: Homo sapiens. Put shortly:
as §2

Data set [5] relates to HUVEC. As to the kind of experiment: Toxicity in HUVECs at 12.5 uM. Type of data set: cell-based. Conditions: human.
The test system of data set [6] is HUVEC. As to the kind of experiment: Toxicity in HUVECs at 25 uM. Type of data set: cell-based. Conditions: human.

Broadly, the inhibition is the relative decrease from the control value, in per cent. Regarding `C=C(CC[C@@H](C)[C@H]1[C@@H](O)C[C@@]2(C)[C@@H]3C[C@@H](O)[C@H]4C(C)(C)[C@@H](O)CC[C@@]45C[C@@]35CC[C@]12C)C(C)C` (relative stereo), in the data set on Rattus norvegicus [1], the inhibition result is “inactive”.

Regarding `C=C(CC[C@@H](C)[C@H]1[C@@H](O)C[C@@]2(C)[C@@H]3[C@@H](O)[C@@H](O)[C@H]4C(C)(C)[C@@H](O[C@@H]5OC[C@@H](O)[C@H](O)[C@H]5O)CC[C@@]45C[C@@]35CC[C@]12C)C(C)C`, the inhibition result in the data set on Rattus norvegicus [1] was “Dose-dependent effect”. Besides, the “inhibition (INH)” value in the data set with Rattus norvegicus [2] was found to be 64%. In the data set on HUVEC [3], the inhibition at 12.5 µM is 28.5%. In the data set on HUVEC [4], the inhibition at 25 µM worked out at 59.5%. Further, the Activity entry in the data set on HUVEC [5] and with HUVEC [6] was “Non-toxic” throughout.

Consider `C=C(CC[C@@H](C)[C@H]1CC[C@@]2(C)[C@@H]3[C@@H](O)[C@@H](O)[C@H]4C(C)(C)[C@@H](O)CC[C@@]45C[C@@]35CC[C@]12C)C(C)C`, for which, in the data set with Rattus norvegicus [1], the inhibition result is “inactive”.

Turning to `C=C(CC[C@@H](C)[C@H]1[C@@H](O)C[C@@]2(C)[C@@H]3[C@@H](O)C[C@H]4C(C)(C)[C@@H](O[C@@H]5OC[C@@H](O)[C@H](O)[C@H]5O)CC[C@@]45C[C@@]35CC[C@]12C)C(C)C`, the inhibition entry in the data set on Rattus norvegicus [1] was “Dose-dependent effect”.

For the compound `C=C(CC[C@@H](C)[C@H]1[C@@H](O)C[C@@]2(C)[C@@H]3C[C@@H](O)[C@H]4C(C)(C)[C@@H](O[C@@H]5OC[C@@H](O)[C@H](O)[C@H]5O)CC[C@@]45C[C@@]35CC[C@]12C)C(C)C` (relative stereo), the inhibition result with Rattus norvegicus [1] was “Dose-dependent effect”.

For `C=C(CC[C@@H](C)[C@H]1CC[C@@]2(C)[C@@H]3[C@@H](O)[C@@H](O)[C@H]4C(C)(C)[C@@H](O[C@@H]5OC[C@@H](O)[C@H](O)[C@H]5O)CC[C@@]45C[C@@]35CC[C@]12C)C(C)C` (relative stereo), the inhibition result with Rattus norvegicus [1] was “inactive”.
